The values below come from ChEMBL document CHEMBL1154150, “Synthesis and anticonvulsant activity of some new bishydrazones derived from 3,4-dipropyloxythiophene” (Eur J Med Chem, 2009).

Molecules are shown by their SMILES. Calls of active or inactive are those of the source. The rule behind the calls is not given here.

For data set [1], the system named is Mus musculus. Description: Neurotoxicity in CF1 mouse at 100 mg/kg, ip after 4 hrs by rotarod test. The data set is classed as toxicity, organism-based. More on the design: dose 100 mg/kg, route intraperitoneal. The note with it: in vivo. A digest of the protocol: (§1)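 Rotorod neurotoxicity in male CF-1 mice (18–25 g) after i.p. compound in 0.5% methyl cellulose/water or PEG 200 at 30, 100 or 300 mg/kg; reported as number showing toxicity/number tested.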
In general terms: In the rotarod test animals must keep their balance on a rotating rod.

In data set [2] the test system is Mus musculus. Description: Neurotoxicity in CF1 mouse at 300 mg/kg, ip after 4 hrs by rotarod test. The data set is classed as toxicity, organism-based. The arrangement: dose 300 mg/kg, route intraperitoneal. The note with it: in vivo. A digest of the protocol:
as §1

Data set [3] has as its system Mus musculus. The data set is described as follows: Anticonvulsant activity in CF1 mouse assessed as protection against 6 Hz electric shock-induced seizures at 100 mg/kg, ip after 0.25 hrs. It counts as functional, organism-based. The arrangement: dose 100 mg/kg. Put shortly:
(§2)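 Male CF-1 albino mice (18–25 g), compound suspended in 0.5% methyl cellulose/water or PEG 200, given i.p.; four mice per time point (0.25, 0.5, 1.0, 2.0, 4 h) challenged via corneal electrodes at 6 Hz, 32 mA for 3 s, current eliciting psychomotor seizure in 97% of animals; reported as protected/tested.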

In data set [4] the test system is Mus musculus. The data set is described as follows: Anticonvulsant activity in CF1 mouse assessed as protection against 6 Hz electric shock-induced seizures at 100 mg/kg, ip after 0.5 hrs. It counts as functional, organism-based. More on the design: dose 100 mg/kg. A digest of the protocol: as §2
The subject of data set [5] is Mus musculus. Description: Anticonvulsant activity in CF1 mouse assessed as protection against 6 Hz electric shock-induced seizures at 100 mg/kg, ip after 1 hr. It counts as functional, organism-based. The arrangement: dose 100 mg/kg. Put shortly:
as §2

For data set [6], the system named is Mus musculus. Description: Anticonvulsant activity in CF1 mouse assessed as protection against 6 Hz electric shock-induced seizures at 100 mg/kg, ip after 2 hrs. The data set is classed as functional, organism-based. The arrangement: dose 100 mg/kg. A digest of the protocol:
as §2

For data set [7], the system named is Mus musculus. Description: Anticonvulsant activity in CF1 mouse assessed as protection against 6 Hz electric shock-induced seizures at 100 mg/kg, ip after 4 hrs. The data set is classed as functional, organism-based. The arrangement: dose 100 mg/kg. Put shortly: as §2
Data set [8] has as its system Mus musculus. The data set is described as follows: Anticonvulsant activity in CF1 mouse assessed as protection against maximal electroshock-induced seizures at 30 mg/kg, ip after 0.5 hrs. It counts as functional, organism-based. The arrangement: dose 30 mg/kg. A digest of the protocol:
(§3)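 Male CF-1 albino mice (18–25 g), dosed i.p. at 30, 100 or 300 mg/kg in 0.5% methyl cellulose/water or PEG 200 (0.01 ml/g); tested at intervals after dosing; protection = abolition of hind limb tonic extensor component of MES seizure; scored as protected/tested.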
On the technique in general: The maximal electroshock test induces tonic seizures with an electrical stimulus.

Data set [9] concerns Mus musculus. Description: Anticonvulsant activity in CF1 mouse assessed as protection against maximal electroshock-induced seizures at 30 mg/kg, ip after 4 hrs. The arrangement: dose 30 mg/kg. The data set is classed as functional, organism-based. Put shortly: as §3
The test system of data set [10] is Mus musculus. The data set is described as follows: Anticonvulsant activity in CF1 mouse assessed as protection against maximal electroshock-induced seizures at 100 mg/kg, ip after 0.5 hrs. It counts as functional, organism-based. More on the design: dose 100 mg/kg. Put shortly: as §3
In data set [11] the test system is Mus musculus. The data set is described as follows: Anticonvulsant activity in CF1 mouse assessed as protection against maximal electroshock-induced seizures at 100 mg/kg, ip after 4 hrs. The data set is classed as functional, organism-based. The arrangement: dose 100 mg/kg. A digest of the protocol:
as §3

The subject of data set [12] is Mus musculus. Description: Anticonvulsant activity in CF1 mouse assessed as protection against maximal electroshock-induced seizures at 300 mg/kg, ip after 0.5 hrs. It counts as functional, organism-based. The arrangement: dose 300 mg/kg. A digest of the protocol: as §3
Data set [13] concerns Mus musculus. Description: Anticonvulsant activity in CF1 mouse assessed as protection against subcutaneous metrazole-induced seizures at 30 mg/kg, ip after 0.5 hrs. It counts as functional, organism-based. More on the design: dose 30 mg/kg.
The test system of data set [14] is Mus musculus. The data set is described as follows: Anticonvulsant activity in CF1 mouse assessed as protection against subcutaneous metrazole-induced seizures at 30 mg/kg, ip after 4 hrs. It counts as functional, organism-based. The arrangement: dose 30 mg/kg.
Data set [15] has as its system Mus musculus. Description: Anticonvulsant activity in CF1 mouse assessed as protection against subcutaneous metrazole-induced seizures at 100 mg/kg, ip after 0.5 hrs. The arrangement: dose 100 mg/kg. The data set is classed as functional, organism-based.
In data set [16] the test system is Mus musculus. Description: Anticonvulsant activity in CF1 mouse assessed as protection against subcutaneous metrazole-induced seizures at 100 mg/kg, ip after 4 hrs. More on the design: dose 100 mg/kg. The data set is classed as functional, organism-based.
Data set [17] concerns Mus musculus. Description: Anticonvulsant activity in CF1 mouse assessed as protection against subcutaneous metrazole-induced seizures at 300 mg/kg, ip after 0.5 hrs. The arrangement: dose 300 mg/kg. It counts as functional, organism-based.
Data set [18] relates to Mus musculus. The data set is described as follows: Anticonvulsant activity in CF1 mouse assessed as protection against subcutaneous metrazole-induced seizures at 300 mg/kg, ip after 4 hrs. The data set is classed as functional, organism-based. The arrangement: dose 300 mg/kg.
Data set [19] concerns Mus musculus. Description: Neurotoxicity in CF1 mouse at 30 mg/kg, ip after 0.5 hrs by rotarod test. It counts as toxicity, organism-based. The arrangement: dose 30 mg/kg, route intraperitoneal. The conditions noted are these: in vivo. Put shortly:
as §1

Data set [20] has as its system Mus musculus. The data set is described as follows: Neurotoxicity in CF1 mouse at 100 mg/kg, ip after 0.5 hrs by rotarod test. It counts as toxicity, organism-based. More on the design: dose 100 mg/kg, route intraperitoneal. The conditions noted are these: in vivo. Put shortly:
as §1

The subject of data set [21] is Mus musculus. Description: Neurotoxicity in CF1 mouse at 300 mg/kg, ip after 0.5 hrs by rotarod test. The conditions noted are these: in vivo. The arrangement: dose 300 mg/kg, route intraperitoneal. The data set is classed as toxicity, organism-based. A digest of the protocol:
as §1

For data set [22], the system named is Mus musculus. The data set is described as follows: Neurotoxicity in CF1 mouse at 30 mg/kg, ip after 4 hrs by rotarod test. The data set is classed as toxicity, organism-based. The conditions noted are these: in vivo. The arrangement: dose 30 mg/kg, route intraperitoneal. Put shortly:
as §1

Data set [23] concerns Mus musculus. Description: Anticonvulsant activity in CF1 mouse assessed as protection against maximal electroshock-induced seizures at 300 mg/kg, ip after 4 hrs. The data set is classed as functional, organism-based. More on the design: dose 300 mg/kg. A digest of the protocol:
as §3

Regarding `CCCOc1c(C(=O)NN=C2CCCCC2)sc(C(=O)NN=C2CCCCC2)c1OCCC`, the Activity entry in data set [1], in data set [2], in data set [19], in data set [20], in data set [21] and in data set [22] was “Non-toxic” in each case. The outcome in data set [3], in [4], in data set [5], in data set [6], in data set [7] and in [8] was inactive. Besides, the result in data set [9], in [10], in data set [11], in data set [12], in data set [13] and in data set [14] was inactive. For the same compound, the result in data set [15], in data set [16], in [17] and in [18] was inactive.
As for `CCCOc1c(C(=O)N/N=C\c2cc(OC)c(OC)c(OC)c2)sc(C(=O)N/N=C/c2cc(OC)c(OC)c(OC)c2)c1OCCC`, the Activity entry in data set [1], in [2], in data set [19], in [20], in [21] and in data set [22] was “Non-toxic” in each case. The result in data set [3], in data set [4], in data set [7], in [8], in data set [9] and in [10] was inactive. The result in data set [11], in data set [12], in data set [23], in [13], in [14] and in data set [16] was inactive. The outcome in data set [17] and in data set [18] was inactive.
As for `CCCOc1c(C(=O)NN=C2CCCCCC2)sc(C(=O)NN=C2CCCCCC2)c1OCCC`, the Activity entry in data set [1], in [2], in [19], in [20], in data set [21] and in [22] was “Non-toxic” in each case. The result in data set [3], in data set [5], in data set [6], in [7], in [8] and in data set [9] was inactive. The result in [10], in data set [11], in [12], in data set [13], in [14] and in data set [15] was inactive. In addition, the result in data set [16], in data set [17] and in [18] was inactive.
Take `CCCOc1c(C(=O)N/N=C\c2c[nH]c3ccccc23)sc(C(=O)N/N=C/c2c[nH]c3ccccc23)c1OCCC`: the Activity result in data set [1] was “Non-toxic”; in data set [2], “Non-toxic”; in data set [19], “Non-toxic”; in data set [20], “Toxic”; in data set [21], “Toxic”; in data set [22], “Non-toxic”. Further, the result in data set [3], in data set [6], in data set [7], in [8], in data set [9] and in data set [10] was inactive. Besides, the outcome in [11], in data set [12], in data set [23], in data set [13], in data set [14] and in data set [16] was inactive. Besides, the outcome in [17] and in data set [18] was inactive.
In the case of `CCCOc1c(C(=O)N/N=C(\C)c2cccs2)sc(C(=O)N/N=C(\C)c2cccs2)c1OCCC`, the Activity entry in data set [1], in [2], in data set [19], in data set [20], in data set [21] and in data set [22] was “Non-toxic” in each case. The result in data set [3], in data set [8], in data set [9], in data set [10], in data set [11] and in [12] was inactive. The outcome in data set [13], in [14], in data set [15], in [16] and in [17] was inactive.
Turning to `CCCOc1c(C(=O)N/N=C\c2ccccc2)sc(C(=O)N/N=C/c2ccccc2)c1OCCC`, the Activity entry in [1], in data set [2], in data set [19], in data set [20], in data set [21] and in data set [22] was “Non-toxic” each time. Further, the result in [3], in data set [6], in data set [7], in [8], in data set [9] and in data set [10] was inactive. In addition, the outcome in [11], in data set [12], in data set [23], in [13], in [14] and in data set [15] was inactive. For the same compound, the result in data set [16] and in data set [17] was inactive.
For the compound `CCCOc1c(C(=O)N/N=C\c2ccc3c(c2)Cc2ccccc2-3)sc(C(=O)N/N=C/c2ccc3c(c2)Cc2ccccc2-3)c1OCCC`, the Activity result in data set [1] is reported as “Non-toxic”; in data set [2], “Toxic”; in data set [19] it was “Non-toxic”; in [21] it was “Toxic”; in data set [22], “Non-toxic”. For the same compound, the outcome in [3], in [7], in data set [8], in [9], in [10] and in [11] was inactive. The result in data set [12], in data set [23], in data set [13], in data set [14], in data set [16] and in data set [17] was inactive. In addition, the result in data set [18] was inactive.
